Activity calls are given as the source filed them. The calls are words filed in the database; no cut-off is given here.

From ChEMBL document CHEMBL1156483, “A directed approach for engineering conditional protein stability using biologically silent small molecules” (J Biol Chem, 2007) come the findings set out here.

Experiment [1] can be described thus: (§1) Stability of FKBP12 V2A mutant-YFP fusion protein expressed in NIH3T3 cells after 24 hrs by flow cytometry. Format: cell-based. The gist of the method: (§2)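 Retrovirally transduced NIH3T3 cells stably expressing V2A-YFP, plated at 1 × 10^5 cells/well and dosed with 3-fold dilutions (10 µM to 1 nM, or 10 µM to 300 nM) for 24 h. Cells trypsinized, resuspended in PBS, YFP read by flow cytometry (10,000 events). Average MFI ±SEM relative to F36V protein; EC50 from dose curve.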
Background: A flow cytometer gives signals particle by particle.

In experiment [2] the test system is NIH3T3. Description: Stability of FKBP12 V4A/17V mutant-N terminus of YFP fusion protein expressed in NIH3T3 cells assessed as mean fluorescence intensity at 1 uM after 24 hrs by flow cytometry relative to FKBP12 F36V mutant. It counts as cell-based. In short, it runs like this: (§3)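 FKBP mutants (all carrying F36V) fused to the N- or C-terminus of YFP and stably transduced into NIH3T3 cells by MMLV retrovirus (clonally mixed populations). Cells split, mock-treated or given 1 µM for 24 h. YFP read by flow cytometry, 10,000 events. MFI normalized to parent F36V-YFP cells given 1 µM; mean of three experiments ±SEM.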

The test system of experiment [3] is NIH3T3. Description: Effect on Shkbp1 mRNA level in mouse NIH3T3 cells at 10 nM after 24 hrs by microarray analysis relative to control. Format: functional. In short, it runs like this:
(§4)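 NIH3T3 cells, in triplicate, mock-treated or treated with 10 nM, 100 nM or 1 µM for 24 h. Total RNA hybridized to MEEBO oligonucleotide arrays. Differentially expressed genes identified by unpaired two-class SAM against mock-treated samples, FDR ≤27.5%. Fold change reported.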

Experiment [4] relates to NIH3T3. Description: Effect on 4930422M22Rik mRNA level in mouse NIH3T3 cells at 10 nM after 24 hrs by microarray analysis relative to control. It counts as functional. The gist of the method: as §4
The subject of experiment [5] is NIH3T3. In words: Stability of FKBP12 V2A mutant-firefly luciferase fusion protein expressed in NIH3T3 cells assessed as rescue of luminescence at 1 or 10 uM after 24 hrs by dual luciferase reporter assay. It counts as cell-based. (Reporter assays use an easily measured gene product as a stand-in for the process of interest.)
In experiment [6] the test system is NIH3T3. Description: Effect on Npas4 mRNA level in mouse NIH3T3 cells at 10 nM after 24 hrs by microarray analysis relative to control. Format: functional. In short, it runs like this:
as §4

Experiment [7] relates to NIH3T3. Description: Effect on A430110N23 mRNA level in mouse NIH3T3 cells at 10 nM after 24 hrs by microarray analysis relative to control. It counts as functional. In short, it runs like this: as §4
Experiment [8] relates to NIH3T3. Description: Stability of FKBP12 F36V mutant-N terminus of YFP fusion protein expressed in NIH3T3 cells assessed as mean fluorescence intensity at 1 uM after 24 hrs by flow cytometry. Format: cell-based. The gist of the method:
as §3

Experiment [9] deals with NIH3T3. In words: Stability of FKBP12 17V mutant-N terminus of YFP fusion protein expressed in NIH3T3 cells assessed as mean fluorescence intensity at 1 uM after 24 hrs by flow cytometry relative to FKBP12 F36V mutant. It counts as cell-based. In short, it runs like this: as §3
The subject of experiment [10] is NIH3T3. Description: Stability of FKBP12 L50A mutant-N terminus of YFP fusion protein expressed in NIH3T3 cells assessed as mean fluorescence intensity at 1 uM after 24 hrs by flow cytometry. Format: cell-based. The gist of the method: as §3
The subject of experiment [11] is NIH3T3. Description: Effect on Tcfe3 mRNA level in mouse NIH3T3 cells at 1 uM after 24 hrs by microarray analysis relative to control. Format: functional. In short, it runs like this: as §4
Experiment [12] in a line: Displacement of fluorescein-SLF from FKBP12 L106A mutant-GST fusion protein by fluorescence polarization assay.
Experiment [13] is described as follows: Displacement of fluorescein-SLF from FKBP12 F36V mutant-GST fusion protein by fluorescence polarization assay.
For experiment [14], the system named is NIH3T3. In words: Stability of FKBP12 V2A/V4A/17V mutant-N terminus of YFP fusion protein expressed in NIH3T3 cells assessed as mean fluorescence intensity at 1 uM after 24 hrs by flow cytometry relative to FKBP12 F36V mutant. Format: cell-based. The gist of the method:
as §3

Experiment [15] deals with NIH3T3. In words: Effect on Csnkle mRNA level in mouse NIH3T3 cells at 1 uM after 24 hrs by microarray analysis relative to control. Format: functional. In short, it runs like this: as §4
Experiment [16] deals with NIH3T3. In words: Effect on MtCrVgp3 mRNA level in mouse NIH3T3 cells at 10 nM after 24 hrs by microarray analysis relative to control. Format: functional. To be noted: in the assay text read “at 1 uM” for “at 10 nM”. In short, it runs like this:
as §4

The subject of experiment [17] is NIH3T3. Description: Stability of FKBP12 V2A mutant-C terminus of YFP fusion protein expressed in NIH3T3 cells assessed as mean fluorescence intensity at 1 uM after 24 hrs by flow cytometry. It counts as cell-based. The gist of the method:
as §3

The subject of experiment [18] is NIH3T3. Description: Effect on Epb4.1l2 mRNA level in mouse NIH3T3 cells at 1 uM after 24 hrs by microarray analysis relative to control. Format: functional. In short, it runs like this: as §4
Experiment [19] relates to NIH3T3. In words: Stability of FKBP12 F36V mutant-C terminus of YFP fusion protein expressed in NIH3T3 cells assessed as mean fluorescence intensity at 1 uM after 24 hrs by flow cytometry. It counts as cell-based. The gist of the method: as §3
The test system of experiment [20] is NIH3T3. Description: Stability of FKBP12 L106A mutant-N terminus of YFP fusion protein expressed in NIH3T3 cells assessed as mean fluorescence intensity at 1 uM after 24 hrs by flow cytometry. Format: cell-based. In short, it runs like this:
as §3

Experiment [21] deals with NIH3T3. In words: Stability of FKBP12 V2A mutant-N terminus of YFP fusion protein expressed in NIH3T3 cells assessed as mean fluorescence intensity at 1 uM after 24 hrs by flow cytometry relative to FKBP12 F36V mutant. It counts as cell-based. In short, it runs like this:
as §3

Experiment [22] is described as follows: Displacement of fluorescein-SLF from FKBP12 F36V mutant by fluorescence polarization assay. For orientation: In fluorescence polarisation assays a small probe gives low polarisation when free and higher when bound to something large.
Experiment [23] can be described thus: Displacement of fluorescein-SLF from FKBP12 L50A mutant-GST fusion protein by fluorescence polarization assay.
Experiment [24] concerns NIH3T3. Description: Stability of FKBP12 L106A mutant-C terminus of YFP fusion protein expressed in NIH3T3 cells assessed as mean fluorescence intensity at 1 uM after 24 hrs by flow cytometry. Format: cell-based. In short, it runs like this: as §3
The subject of experiment [25] is NIH3T3. In words: Stability of FKBP12 V2A/17V mutant-N terminus of YFP fusion protein expressed in NIH3T3 cells assessed as mean fluorescence intensity at 1 uM after 24 hrs by flow cytometry relative to FKBP12 F36V mutant. Format: cell-based. The gist of the method: as §3
Experiment [26] deals with NIH3T3. In words: Stability of FKBP12 V2A/V4A mutant-N terminus of YFP fusion protein expressed in NIH3T3 cells assessed as mean fluorescence intensity at 1 uM after 24 hrs by flow cytometry relative to FKBP12 F36V mutant. It counts as cell-based. In short, it runs like this: as §3
The test system of experiment [27] is NIH3T3. In words: Stability of FKBP12 L50A mutant-C terminus of YFP fusion protein expressed in NIH3T3 cells assessed as mean fluorescence intensity at 1 uM after 24 hrs by flow cytometry. Format: cell-based. In short, it runs like this: as §3
Experiment [28] can be described thus: Displacement of fluorescein-SLF from FKBP12 V2A mutant-GST fusion protein by fluorescence polarization assay.
The test system of experiment [29] is NIH3T3. In words: Stability of FKBP12 V2A mutant-N terminus of YFP fusion protein expressed in NIH3T3 cells assessed as mean fluorescence intensity at 1 uM after 24 hrs by flow cytometry. Format: cell-based. The gist of the method: as §3
Experiment [30] concerns NIH3T3. Description: Effect on Ptpn1 mRNA level in mouse NIH3T3 cells at 10 nM after 24 hrs by microarray analysis relative to control. It counts as functional. The gist of the method: as §4
The subject of experiment [31] is NIH3T3. In words: Stability of FKBP12 V4A mutant-N terminus of YFP fusion protein expressed in NIH3T3 cells assessed as mean fluorescence intensity at 1 uM after 24 hrs by flow cytometry relative to FKBP12 F36V mutant. Format: cell-based. The gist of the method: as §3
Experiment [32] relates to NIH3T3. In words: Prevention of proteasome mediated degradation of FKBP12-YFP fusion protein expressed in mouse NIH3T3 cells at 10 uM.
Experiment [33] relates to NIH3T3. The experiment is described as §1. It counts as cell-based. The gist of the method:
as §2

As a reminder, the EC50 is the concentration needed to bring the measured effect to its halfway point. As usually defined, the Kd is the equilibrium constant for the complex coming apart. Read a low Kd as higher affinity. The compound `CC[C@H](C(=O)N1CCCC[C@H]1C(=O)O[C@H](CCc1ccc(OC)c(OC)c1)c1cccc(OCCN2CCOCC2)c1)c1cc(OC)c(OC)c(OC)c1` gave an EC50 in experiment [1] of 60 nM. In addition, the outcome with NIH3T3 [2], in the experiment with NIH3T3 [9], in the experiment with NIH3T3 [14], with NIH3T3 [21], in the experiment on NIH3T3 [25] and with NIH3T3 [26] was Active. Besides, the result in the experiment with NIH3T3 [31] was Active. Further, the “fold change (FC)” value in the experiment on NIH3T3 [3] is -2.3; with NIH3T3 [4], -2.2; in the experiment with NIH3T3 [6], -1.7; in the experiment on NIH3T3 [7], -2.1; with NIH3T3 [11], 1.9; with NIH3T3 [15] it was 2.7. In addition, the “fold change (FC)” value is reported as -11.3 in the experiment with NIH3T3 [16], 2.2 with NIH3T3 [18] and -1.7 in the experiment on NIH3T3 [30]. The Activity entry with NIH3T3 [5] was “Dose-dependent effect”. Moreover, the Stability entry in the experiment with NIH3T3 [8], in the experiment on NIH3T3 [10], with NIH3T3 [20] and with NIH3T3 [29] was “Stable” throughout. In addition, the Kd was found to be 2 nM in [12]; 2 nM in experiment [13]; 0.4 nM in experiment [22]; 3 nM in experiment [23]; 4 nM in experiment [28]. Besides, the result in the experiment on NIH3T3 [17], in the experiment on NIH3T3 [19], in the experiment with NIH3T3 [24] and in the experiment with NIH3T3 [27] was inactive.
For `CC(=O)N[C@@H](CSC(=O)[C@]1([C@@H](O)C(C)C)NC(=O)[C@H](C)[C@@H]1O)C(=O)O`, the outcome in the experiment on NIH3T3 [32] was Active.
Take `CC[C@H](C(=O)N1CCCC[C@H]1C(=O)O[C@H](CCc1ccc(OC)c(OC)c1)c1cccc(OCC(=O)O)c1)c1cc(OC)c(OC)c(OC)c1`: in the experiment on NIH3T3 [33], the result was Active. The Kd in experiment [22] amounted to 0.4 nM.
With `CC[C@H](C(=O)N1CCCC[C@H]1C(=O)O[C@H](CCc1ccc(OC)c(OC)c1)c1cccc(OCC(=O)OCCn2ccnn2)c1)c1cc(OC)c(OC)c(OC)c1`, the outcome in the experiment with NIH3T3 [33] was Active. In addition, the Kd in experiment [22] turned out to be 0.7 nM.
For the compound `CC[C@H](C(=O)N1CCCC[C@H]1C(=O)O[C@H](CCc1ccc(OC)c(OC)c1)c1cccc(OCC(=O)NCC(C)(C)N)c1)c1cc(OC)c(OC)c(OC)c1`, in the experiment on NIH3T3 [33], the result was Active. The compound also returned a dissociation constant Kd in experiment [22] of 0.9 nM.
